According to ChEMBL document CHEMBL4325889, “Natural products hybrids: 3,5,4'-Trimethoxystilbene-5,6,7-trimethoxyflavone chimeric analogs as potential cytotoxic agents against diverse human cancer cells” (Eur J Med Chem, 2019):

Tests used:
Assay type in all cases: functional
HOP-92 = experiment: Growth inhibition of human HOP92 cells at 10 uM after 48 hrs by SRB assay relative to control; conditions: HOP-92, 48 h, read-out: GI
Outline: (§1)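 Screened at the National Cancer Institute by the standard NCI protocol using the sulforhodamine B assay, which measures cellular protein. Single dose of 10 µM. Result is percent growth inhibition; values above 100% mean cell number fell below the initial population. Values are the average of duplicates.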

HCT-116 = experiment: Growth inhibition of human HCT116 cells at 10 uM after 48 hrs by SRB assay relative to control; conditions: HCT-116, 48 h, read-out: GI; outline: as §1
SNB-75 = experiment: Growth inhibition of human SNB75 cells at 10 uM after 48 hrs by SRB assay relative to control; conditions: SNB-75, 48 h, read-out: GI
Outline: (§2)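 NCI screen against its human cancer cell line panel by the standard NCI protocol, SRB protein stain. Single dose of 10 μM. Percent growth inhibition versus control; values above 100% mean the cell population fell below the starting number. Each value is the mean of duplicates.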

NCI-H322M = experiment: Growth inhibition of human NCI-H322M cells at 10 uM after 48 hrs by SRB assay relative to control; conditions: read-out: GI; outline: as §1
UO-31 = experiment: Growth inhibition of human UO31 cells at 10 uM after 48 hrs by SRB assay relative to control; conditions: UO-31, 48 h, read-out: GI; outline: as §2
NCI/ADR-RES = experiment: Growth inhibition of human NCI/ADR-RES cells at 10 uM after 48 hrs by SRB assay relative to control; conditions: read-out: GI; outline: as §1
Malme-3M = experiment: Growth inhibition of human MALME-3M cells at 10 uM after 48 hrs by SRB assay relative to control; conditions: read-out: GI; outline: as §1
CAKI-1 = experiment: Growth inhibition of human Caki1 cells at 10 uM after 48 hrs by SRB assay relative to control; conditions: CAKI-1, 48 h, read-out: GI; outline: as §1
SK-MEL-28 = experiment: Growth inhibition of human SK-MEL-28 cells at 10 uM after 48 hrs by SRB assay relative to control; conditions: SK-MEL-28, 48 h, read-out: GI; outline: as §1
CCRF-CEM = experiment: Growth inhibition of human CCRF-CEM cells at 10 uM after 48 hrs by SRB assay relative to control; conditions: read-out: GI; outline: as §1
OVCAR-3 = experiment: Growth inhibition of human OVCAR3 cells at 10 uM after 48 hrs by SRB assay relative to control; conditions: OVCAR-3, 48 h, read-out: GI; outline: as §1
MCF7 = experiment: Growth inhibition of human MCF7 cells at 10 uM after 48 hrs by SRB assay relative to control; conditions: MCF7, 48 h, read-out: GI; outline: as §1
UACC-62 = experiment: Growth inhibition of human UACC62 cells at 10 uM after 48 hrs by SRB assay relative to control; conditions: UACC-62, 48 h, read-out: GI; outline: as §2
COLO 205 = experiment: Growth inhibition of human COLO205 cells at 10 uM after 48 hrs by SRB assay relative to control; conditions: COLO 205, 48 h, read-out: GI; outline: as §1
HL-60(TB) = experiment: Growth inhibition of human HL-60(TB) cells at 10 uM after 48 hrs by SRB assay relative to control; conditions: HL-60, 48 h, read-out: GI
Outline: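 Run at NCI under its standard single-dose protocol against a leukemia cell panel. Cells were exposed to 10 µM; growth was read by sulforhodamine B staining of cellular protein and expressed as % growth inhibition versus untreated control. Values above 100% mean the cell population fell below the starting count (cytocidal). Each value is the average of duplicates.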

RPMI-8226 = experiment: Growth inhibition of human RPMI8226 cells at 10 uM after 48 hrs by SRB assay relative to control; conditions: RPMI-8226, 48 h, read-out: GI; outline: as §1
NCI-H23 = experiment: Growth inhibition of human NCI-H23 cells at 10 uM after 48 hrs by SRB assay relative to control; conditions: NCI-H23, 48 h, read-out: GI; outline: as §1
U-251 = experiment: Growth inhibition of human U251 cells at 10 uM after 48 hrs by SRB assay relative to control; conditions: U-251, 48 h, read-out: GI; outline: as §2
UACC-257 = experiment: Growth inhibition of human UACC257 cells at 10 uM after 48 hrs by SRB assay relative to control; conditions: UACC-257, 48 h, read-out: GI; outline: as §2
HT-29 = experiment: Growth inhibition of human HT-29 cells at 10 uM after 48 hrs by SRB assay relative to control; conditions: HT-29, 48 h, read-out: GI; outline: as §1
HOP-62 = experiment: Growth inhibition of human HOP62 cells at 10 uM after 48 hrs by SRB assay relative to control; conditions: HOP-62, 48 h, read-out: GI; outline: as §1
SN12C = experiment: Growth inhibition of human SN12C cells at 10 uM after 48 hrs by SRB assay relative to control; conditions: read-out: GI; outline: as §1
SF-295 = experiment: Growth inhibition of human SF295 cells at 10 uM after 48 hrs by SRB assay relative to control; conditions: SF-295, 48 h, read-out: GI; outline: as §1
SK-MEL-5 = experiment: Growth inhibition of human SK-MEL-5 cells at 10 uM after 48 hrs by SRB assay relative to control; conditions: SK-MEL-5, 48 h, read-out: GI; outline: as §1
SF-539 = experiment: Growth inhibition of human SF539 cells at 10 uM after 48 hrs by SRB assay relative to control; conditions: SF-539, 48 h, read-out: GI; outline: as §1
OVCAR-4 = experiment: Growth inhibition of human OVCAR4 cells at 10 uM after 48 hrs by SRB assay relative to control; conditions: OVCAR-4, 48 h, read-out: GI; outline: as §1
Hs-578T = experiment: Growth inhibition of human Hs 578T cells at 10 uM after 48 hrs by SRB assay relative to control; conditions: read-out: GI; outline: as §1
HCC 2998 = experiment: Growth inhibition of human HCC2998 cells at 10 uM after 48 hrs by SRB assay relative to control; conditions: HCC 2998, 48 h, read-out: GI; outline: as §1
DU-145 = experiment: Growth inhibition of human DU145 cells at 10 uM after 48 hrs by SRB assay relative to control; conditions: DU-145, 48 h, read-out: GI; outline: as §1
IGROV-1 = experiment: Growth inhibition of human IGROV1 cells at 10 uM after 48 hrs by SRB assay relative to control; conditions: IGROV-1, 48 h, read-out: GI; outline: as §1
MDA-MB-435 = experiment: Growth inhibition of human MDA-MB-435 cells at 10 uM after 48 hrs by SRB assay relative to control; conditions: MDA-MB-435, 48 h, read-out: GI; outline: as §1
K562 = experiment: Growth inhibition of human K562 cells at 10 uM after 48 hrs by SRB assay relative to control; conditions: K562, 48 h, read-out: GI; outline: as §1
SNB-19 = experiment: Growth inhibition of human SNB19 cells at 10 uM after 48 hrs by SRB assay relative to control; conditions: SNB-19, 48 h, read-out: GI; outline: as §2

Row | SMILES | inhibition of growth at 10 µM (HOP-92) | inhibition of growth at 10 µM (HCT-116) | inhibition of growth at 10 µM (SNB-75) | inhibition of growth at 10 µM (NCI-H322M) | inhibition of growth at 10 µM (UO-31) | inhibition of growth at 10 µM (NCI/ADR-RES) | inhibition of growth at 10 µM (Malme-3M) | inhibition of growth at 10 µM (CAKI-1) | inhibition of growth at 10 µM (SK-MEL-28) | inhibition of growth at 10 µM (CCRF-CEM) | inhibition of growth at 10 µM (OVCAR-3) | inhibition of growth at 10 µM (MCF7) | inhibition of growth at 10 µM (UACC-62) | inhibition of growth at 10 µM (COLO 205) | inhibition of growth at 10 µM (HL-60(TB)) | inhibition of growth at 10 µM (RPMI-8226) | inhibition of growth at 10 µM (NCI-H23) | inhibition of growth at 10 µM (U-251) | inhibition of growth at 10 µM (UACC-257) | inhibition of growth at 10 µM (HT-29) | other results
1 | COc1cc2oc(-c3cccc(NC(=O)c4ccccc4)c3)cc(=O)c2c(OC)c1OC | 52.4% | 32.3% | 22.6% | 16.2% | 49% | 25.5% | 13.2% | 12.8% | 26.8% | 54.3% | 15.8% | 22.7% | 33.2% | 15.6% | 39.5% | 73.4% | 27.1% | 16.3% | 0.33% | 22.9% | inhibition of growth at 10 µM (HOP-62): 21.6%; inhibition of growth at 10 µM (SN12C): 23.8%; inhibition of growth at 10 µM (SF-295): 22.2%; inhibition of growth at 10 µM (SK-MEL-5): 36.8%; inhibition of growth at 10 µM (SF-539): 32.2%; inhibition of growth at 10 µM (OVCAR-4): 18.3%; inhibition of growth at 10 µM (Hs-578T): 2.76%; inhibition of growth at 10 µM (HCC 2998): 12.2%; inhibition of growth at 10 µM (DU-145): 14.5%; inhibition of growth at 10 µM (IGROV-1): 21.6%; inhibition of growth at 10 µM (MDA-MB-435): 19.3%; inhibition of growth at 10 µM (K562): 56.9%; inhibition of growth at 10 µM (SNB-19): 8.59%
2 | COc1cc2oc(-c3cccc(C(=O)Nc4ccc5c(c4)OCO5)c3)cc(=O)c2c(O)c1OC | 27% | 43% | 15.4% | 19% | 17.9% | 29.4% | 11.9% | 23.1% | 10.2% | 2.77% | 10.5% | 8.35% | 18.6% | 5.22% | 5.71% | 20.2% | 27.3% | 44.2% | 21.8% | 23.7% | inhibition of growth at 10 µM (HOP-62): 39.6%; inhibition of growth at 10 µM (SN12C): 31.3%; inhibition of growth at 10 µM (SF-295): 7.93%; inhibition of growth at 10 µM (SK-MEL-5): 16%; inhibition of growth at 10 µM (SF-539): 11.2%; inhibition of growth at 10 µM (OVCAR-4): 99.9%; inhibition of growth at 10 µM (Hs-578T): 27.3%; inhibition of growth at 10 µM (HCC 2998): -4.53%; inhibition of growth at 10 µM (DU-145): 19.6%; inhibition of growth at 10 µM (IGROV-1): 18.4%; inhibition of growth at 10 µM (MDA-MB-435): 20.9%; inhibition of growth at 10 µM (K562): 5.51%; inhibition of growth at 10 µM (SNB-19): 27.9%
